# Legend:
# Format in all cases: functional
# Conditions in all cases: Canis lupus familiaris, read-out: ID50 (the source's name)
# MDCK [1] = experiment: Antiviral activity against influenza A virus (Mississippi) in Madin Darby canine kidney (MDCK) cell culture
# Summary of the method: (§1)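 Confluent MDCK monolayers were given compound in serial 2-fold dilutions, then infected with 100 TCID50 of virus and incubated at 35 °C for 48 h. Cells were fixed, stained and scored microscopically for cytopathic effect. The dose giving 50% inhibition of CPE was read when infected controls just reached 100% CPE, in ng/mL, as the mean ± SD of at least three determinations.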
# MDCK [2] = experiment: Antiviral activity against influenza A virus (NY/83/5) in Madin Darby canine kidney (MDCK) cell culture; summary of the method: as §1
# MDCK [3] = experiment: Antiviral activity against influenza A virus (Taiwan) in Madin Darby canine kidney (MDCK) cell culture; summary of the method: as §1
Structure (SMILES),IC50 (MDCK [1]),IC50 (MDCK [2]),IC50 (MDCK [3])
CC(N)C12CC3CC(C1)C(O)C(C3)C2 (stereo not given),3.4 µg/mL,0.804 µg/mL,1.5 µg/mL
NC12CC3CC(CC(C3)C1)C2 [AMANTADINE],0.113 µg/mL,0.08 µg/mL,0.116 µg/mL
CC(N)C12CC3CC(CC(O)(C3)C1)C2 (stereo not given) [3-HYDROXYRIMANTADINE],6.7 µg/mL,4 µg/mL,5.4 µg/mL
CC(N)C12CC3CC(CC(C3)C1O)C2 (stereo not given),0.15 µg/mL,0.101 µg/mL,0.16 µg/mL
CC(N)C12CC3CC(CC(C3)C1)C2 (stereo not given) [RIMANTADINE],0.021 µg/mL,0.012 µg/mL,0.0098 µg/mL
